System: MS2 coat protein
Assay: apparent Kd, MS2 coat protein; higher = weaker binding; RNA-MaP array; FMN 200 µM where present
Summary of the method: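 Green signal was scaled to red-channel RNA signal and control-cluster median Fmax, and the apparent Kd was taken as the median of filtered per-cluster binding-curve fits. The binding series used SNAP-549-labelled MS2 coat protein from 0.7 or 1.5 nM, doubling to 3 µM, on designs transcribed by stalled E. coli RNA polymerase on Illumina sequencing-chip clusters. Each series ran without and then with constant ligand in 100 mM Tris-HCl pH 7.5, 80 mM KCl, 4 mM MgCl2, BSA, DTT, yeast tRNA and Tween-20.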

[1] = designed as: ON switch for flavin mononucleotide, no ligand
[2] = ligand present: flavin mononucleotide, designed as: ON switch for flavin mononucleotide
[3] = designed as: OFF switch for flavin mononucleotide, no ligand
[4] = ligand present: flavin mononucleotide, designed as: OFF switch for flavin mononucleotide

Row | Sequence | apparent Kd [1] [nM] | apparent Kd [2] [nM] | apparent Kd [3] [nM] | apparent Kd [4] [nM]
1 | GCGAUUAAGUAGAAGGUACGAUAUAUAUCAUUGUAAGGAUAUACUUACAUGAGGAUCACCCAUGUUAAAGGUUAUAAUAAUCGC | 94.6 | 28 | – | –
2 | AAGAAACAUGAGGAUCACCCAUGUAAAUUUAAGAGAGGAUAUCGUACAUGGAAGAUUUAACGAGAAGGCUCUAGAA | 26 | 16.1 | – | –
3 | GGUUGACAAAGUCAACCAUUACGAACAUGAGGAUCACCCAUGUAGGAUAUGCUACUCAAAGAGUAGCAGAAGGACAUGUGUCUU | – | – | 30.1 | 147
4 | GCACUGGAUGUAGGAUAUCAGGACGAUAAGUCCUGAGAAGGACAUGAGGAUCACCCAUGUAAAAUCUCACCAGUGCAUAAUAUA | – | – | 13.6 | 16.6
5 | AAAAAACAUGAGGAUCACCCAUGUGAGGAUAUCCAAAAGUUAAAUAAAAAGACGAAAAGGAGAAGGCGCAAAAA | – | – | 110 | 84.2
6 | UGAUCGAGAGAUCUUAGAUUCUGGUAGGAUAUACAAAAGUUGCGCUUUACAUGAGGAUCACCCAUGUAGAAGGACUAGAGUCUA | – | – | 7.45 | 8.66
7 | CCCUCAACAUGAGGAUCACCCAUGUAGGAUAUCGCUAUUGUAAUCAUGAAACAUGAUUACAAUAGCGAGAAGGACAUAUGCAAA | – | – | 25.2 | 126
8 | AUAUAGGCUAACAUGAGGAUCACCCAUGUGUUAUACUUAAUAUAGGAUAUGUUUAUACUUUUUGGGCAGAAGGAUGGCCUAUAU | 36.4 | 27.3 | – | –
9 | AAUUCACAUGAGGAUCACCCAUGUCAGGAUAUGGUUUCACGUGUUUCUUUGCUUGAGGCCAGAAGGGACAGCUA | – | – | 71.8 | 94.4
10 | GCUAGGAGUGUGAGGAUAUGCUGUACCUUGGUACAGCAGAAGGCACAUGAGGAUCACCCAUGUGAAGACCUAGC | – | – | 25.9 | 151
11 | CGUGCGUAUGUGAGGAUAUGCUGGUCCUUGGAUCGGCAGAAGGCACAUGAGGAUCACCCAUGUGGUGUCGUACA | – | – | 312 | 43.2
12 | CUGCUGGAGCUUUGCUUUAGUCGUACAUGAGGAUCACCCAUGUAGGAUAUGGUAGGCUUUGCUUACCAGAAGGAUAGAGUGGUC | – | – | 93.5 | 40.6
13 | GCUCGAUGCGCUGAGCACAUGAGGAUCACCCAUGUAAAUGGUCAGGAUAUUUACGUGCUUUAUGUAGAGAAGGGACCAUCGAGC | 286 | 30.9 | – | –
14 | GACUGAUUACAGAAGGUGUAAGACAUGAGGAUCACCCAUGUGAUAUAGGGUAUAUUUGAAUAUAACAAGGAUAUGUAUAAAUCA | 102 | 60.4 | – | –
15 | AGUUUUGUACAUGAGGAUCACCCAUGUUAAUAUGUGGUAGUCAGAAGGCAUUGUUAGUGUUUAUAUGAGGAUAUGAUUAUUCAG | 41.1 | 16.4 | – | –
16 | UUAAAUCAUGUAGGAUAUGCAUGGCGAAGCUACGCAGAAGGACAUGAGGAUCACCCAUGUUAUAGCUACAGAGUUCUGUGGCAA | – | – | 102 | 233
17 | GGAAAAUUGAUCCCUUUUUAUUACAUGAGGAUCACCCAUGUGCAGGAUAUCGAUUAUUAUAGUUUCGAGAAGGGCAAGAAUUGU | – | – | 40.3 | 276
18 | CACGAUGAUGUAGGAUAUAUGCUGGAAUACAGCAUAGAAGGACAUGAGGAUCACCCAUGUAAAGUGCCUCCAAAUAACAUCGUG | – | – | 18.5 | 44.5
19 | GUUGGGUGUCAUGUCGCACAUGAGGAUCACCCAUGUAAGAGGUAGGAUAUCCACGAGUAACAAGAGGAGAAGGGCCGUCAGCGU | – | – | 25.8 | 32.2
20 | AUAUAGCGAGGAUAUACAUGAGGAUCACCCAUGUGGUAGUAGAUACGGUAGAGCUAGUGUAGAAGGCGCUAUGA | – | – | 463 | 160
21 | UGAUCGAGAGAUCUUAGAUUCUGGUAGGAUAUACAUUAAAAUAGCUUUACAUGAGGAUCACCCAUGUAGAAGGACUAGAGUCUA | – | – | 7.8 | 8.67
22 | CGCUCAAGAGAGAAGGAUAGAAUCAGAAGGCGUAACAUGAGGAUCACCCAUGUAAAGUAGUGUAACGAGGAUAUGAAAUGAGCG | – | – | 11.8 | 13.1
23 | AAUCUUUUUAUGGGAUUACAAUAUGAGGAUAUCAUUCAUUUAUACAUGAGGAUCACCCAUGUUACUGAGAAGGCAUAUAUAAUA | – | 11 | – | –
24 | UUUAUAUUCAGAGGAUAUUAAAGUAGUAUAAUAUAAGAAGGCUGUUUGUUUUGUAAAUUUAUUCUACAUGAGGAUCACCCAUGU | 19.5 | 15.7 | – | –
25 | GUCGGAAACGACAAAAGUAUGGAUCCAGAAGGCAUGAAACAUGAGGAUCACCCAUGUCAAAGAUAUGAGGAUAUGGAUCCAUAC | 4.64 | 4.01 | – | –
26 | UCAUUAGCGGGCGGGUCGGUUGGACAUGAGGAUCACCCAUGUAGAAGGACCGGUGGACUCCGGCGGUAGGAUAUACAUUUGGUG | – | – | 22 | 30.7
27 | ACAGGUGCAGGAUAUACAUGAGGAUCACCCAUGUGAUUAGCAGUCCUCGGACUGCAAUGUAGAAGGGCACCUGU | – | – | 327 | 1120
28 | GGUAGCUUCACAGGAUAUGCUAUCCUUUGGGUAGCAGAAGGGUGAUACAUGAGGAUCACCCAUGUGCUGCCAGGGCGUGAGCCC | 286 | 500 | – | –

Row | Sequence | apparent Kd [1] [nM] | apparent Kd [2] [nM] | apparent Kd [3] [nM] | apparent Kd [4] [nM]
29 | AUAUUACGAGGAUAUCGUUUUUUUCACAUGAGGAUCACCCAUGUUAUCCAUGUUUCGUUUCGAGAAGGCGUAAGUU | – | – | 50.6 | 36.1
30 | CCGACGCAAGCAGGAUAUCUACUGGCGAUGGUACAUGAGGAUCACCCAUGUAGAGAAGGGCUAAGUGGAAGGAUGAUUUAAAAG | – | – | 113 | 97
31 | UGUGCGUCAGGAUAUUCUAUUUAUUACAUGAGGAUCACCCAUGUGAAUGUACAAGGGUGUGAAGAAGGGACUUGUC | – | – | 686 | 526
32 | UAUUGAUAAUAUCUUCACAUGAGGAUCACCCAUGUCGCUCGACAGGAUAUAUUUUAUUUGUUUAAGUAGAAGGGUCGCAGAUUU | 165 | 142 | – | –
33 | CACCGUUACAGAGGAUAUCUUACAUGAGGAUCACCCAUGUAAUAAAUGAGAAUUUCGGAUGUAUGAGAGAAGGCUGGAAUCGGC | – | – | 23.2 | 22
34 | GGUUGGCGAGGAUAUACAUGAGGAUCACCCAUGUGGUCCUGUGGCUGAAAAAACCUUUGUAGAAGGCGCGGGUC | – | – | 197 | 262
35 | CUGUACAUAGGAUAUAGUUGUUUUUACAUGAGGAUCACCCAUGUUACUCCUCUCUCUCUUCUAGAAGGAUGUUUCU | – | – | 65.8 | 50.1
36 | AUUUCGUUAGCAGGAUAUGGACAGGCCUGUCCGUAUUGAGUCAGUAACAUGAGGAUCACCCAUGUCCAGAAGGGCUCGAAGUAG | – | – | 8.06 | 13.9
37 | UGUUGUAUUACAGGAUAUCUAUUAUUUUUAGUUAGAGAAGGGUAUUCACAUGAGGAUCACCCAUGUAUAUACGAGGAAGUUGUG | 43.5 | 44.3 | – | –
38 | GCGUCAGAAUUAAUUGUGACAUACAGAAGGCAAUAGUUAAUUUCAGACAUGAGGAUCACCCAUGUUGAGGAUAUGUAGAGAAUC | – | – | 11.8 | 10.5
39 | AAUUCGUCAGGAUAUGCAUGUAGUUGCUACAUUUCGCCGUUGCAGAAGGGACAUGAGGAUCACCCAUGUAAGUC | – | – | 33.1 | 34.2
40 | CAUUAAUUGAUUAUUGAAUAUUUACAGGAUAUGUUACAUGAGGAUCACCCAUGUAAAUAUGGGUUACAGAAGGGUAUUUAUAGA | – | – | 36.2 | 32.5
41 | CCGGAAGUACAGGAUAUCGUAACGGAAACGUUACGAGAAGGGUAUACAUGAGGAUCACCCAUGUGUCCUACCGG | – | – | 28.3 | 26.6
42 | GGUUCUCAAAGAGAACCAUAACGAACAUGAGGAUCACCCAUGUAGGAUAUGCUACUCAAAGAGUAGCAGAAGGACAUGUGCCUU | – | – | 30.6 | 265
43 | GCUAGUAUUGCAGGAUAUUGAGAAUAAUUUUGGCAAGAAGGGCAUUACAUGAGGAUCACCCAUGUUUUCCUUAGUCAUACUAGC | – | – | 6.39 | 5.85
44 | GGAGCACACAUUAACAUGAGGAUCACCCAUGUCUAAAGACAUGAGGAUAUGGAUCCGAAAAGGAUCCAGAAGGCAUGGUGCUCC | 207 | 11.7 | – | –
45 | UGUAUUAACGGAGGAUAUCGAUAUCAAACAUGAGGAUCACCCAUGUUGAGGAUCACCCAUGUCCAUGAGAAGGCCGGCGUACUU | 36.2 | 29.4 | – | –
46 | AUAUACUUUCGAGGAUAUCGGUGAUAAAUUUUACGAGAAGGCGAUAAAAGAUAUAAUCUUAUAGACAUGAGGAUCACCCAUGUA | 30.3 | 28 | – | –
47 | AAUGUUUUCAUAGGAUAUUGACAUUUAUUUAUUCAAGAAGGAUGAUUACAUGAGGAUCACCCAUGUUAAAAUGGAUUAACUAGU | – | – | 54.4 | 162
48 | GCAUCGCAUGUCAGGAUAUGCUGUACCUUGGUACAGCAGAAGGGACAUGAGGAUCACCCAUGUGCCUACGAUGC | – | – | 29.2 | 169
49 | GUGUACAUAUCAGGAUAUCAUCGAGUGGAUUAACACAGUGAUUACAUGAGGAUCACCCAUGUGCUUGAGAAGGGAUUACAAUGU | – | – | 19.3 | 16.4
50 | AGGUGACAUGAGGAUCACCCAUGUCAGGAUAUAUACACCGCCGGCGUGAAGCCGGCGGAUAGAAGGGACAAAAU | – | – | 17.1 | 21.3
51 | CUUCGACAUGAGGAUCACCCAUGUCAGGAUAUUGUUUAUCUGGUUUUUUACAGAUAUACAAGAAGGGAUGUGUU | – | – | 27.5 | 24.6
52 | CACUCACAUGAGGAUCACCCAUGUCCUAGGAGGUCAGGAUAUAGCUCGGAUGCGUUGAGGCUAGAAGGGACAGGUU | 79.5 | 88.6 | – | –
53 | UCUAAUUAAAAUGAUUCAUCAACACAGGAUAUACCCGCAACAUGAGGAUCACCCAUGUAGGCCCGGUAGAAGGGUGCUUGGGAG | 20.5 | 6.9 | – | –
54 | GCCAGUUAUGUAGGAUAUGCGCGGCGAGCCUGAGCAGAAGGACAUGAGGAUCACCCAUGUGUUGCGGUCUGAGUACUGAUCGCU | – | – | 30.1 | 155
55 | UACAUGUGAGGAUAUGUACGAGACCCUGACGGGCCUCGCAGGCAGAAGGCACAUGAGGAUCACCCAUGUGACCG | – | – | 27.2 | 99.1
